Measurements: ChEMBL document CHEMBL4422687, “Highly potent and selective aryl-1,2,3-triazolyl benzylpiperidine inhibitors toward butyrylcholinesterase in Alzheimer's disease” (Bioorg Med Chem, 2019)
Calls of active or inactive are those of the source. The rule behind the calls is not given here.

Legend:
[1] = molecular target: Acetylcholinesterase (Homo sapiens, UniProt P22303); test: Inhibition of recombinant human AChE using acetylthiocholine iodide as substrate preincubated for 5 mins followed by substrate addition and measured for 5 mins by Ellman's method
Sequence of Acetylcholinesterase (P22303 whole entry): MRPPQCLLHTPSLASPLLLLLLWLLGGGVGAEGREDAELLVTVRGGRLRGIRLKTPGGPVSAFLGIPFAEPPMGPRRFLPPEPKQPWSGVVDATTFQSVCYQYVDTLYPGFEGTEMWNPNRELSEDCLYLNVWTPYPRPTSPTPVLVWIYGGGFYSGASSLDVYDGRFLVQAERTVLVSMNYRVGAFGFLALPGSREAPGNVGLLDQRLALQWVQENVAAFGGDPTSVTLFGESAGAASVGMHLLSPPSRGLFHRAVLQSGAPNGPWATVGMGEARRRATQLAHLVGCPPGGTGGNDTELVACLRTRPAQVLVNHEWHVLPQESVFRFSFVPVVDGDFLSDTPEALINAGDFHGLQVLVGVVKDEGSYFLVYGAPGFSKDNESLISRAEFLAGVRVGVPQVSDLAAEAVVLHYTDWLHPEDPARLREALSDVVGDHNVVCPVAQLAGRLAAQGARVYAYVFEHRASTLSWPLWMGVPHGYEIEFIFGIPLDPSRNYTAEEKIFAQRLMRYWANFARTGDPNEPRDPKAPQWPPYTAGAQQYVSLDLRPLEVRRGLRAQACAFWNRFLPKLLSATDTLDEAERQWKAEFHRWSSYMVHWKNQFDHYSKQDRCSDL

[2] = molecular target: T1, Cholinesterase (Homo sapiens, UniProt P06276); test: Inhibition of recombinant human BuChE using butyrylthiocholine iodide as substrate preincubated for 5 mins followed by substrate addition and measured for 5 mins by Ellman's method
T1 sequence (P06276 whole entry): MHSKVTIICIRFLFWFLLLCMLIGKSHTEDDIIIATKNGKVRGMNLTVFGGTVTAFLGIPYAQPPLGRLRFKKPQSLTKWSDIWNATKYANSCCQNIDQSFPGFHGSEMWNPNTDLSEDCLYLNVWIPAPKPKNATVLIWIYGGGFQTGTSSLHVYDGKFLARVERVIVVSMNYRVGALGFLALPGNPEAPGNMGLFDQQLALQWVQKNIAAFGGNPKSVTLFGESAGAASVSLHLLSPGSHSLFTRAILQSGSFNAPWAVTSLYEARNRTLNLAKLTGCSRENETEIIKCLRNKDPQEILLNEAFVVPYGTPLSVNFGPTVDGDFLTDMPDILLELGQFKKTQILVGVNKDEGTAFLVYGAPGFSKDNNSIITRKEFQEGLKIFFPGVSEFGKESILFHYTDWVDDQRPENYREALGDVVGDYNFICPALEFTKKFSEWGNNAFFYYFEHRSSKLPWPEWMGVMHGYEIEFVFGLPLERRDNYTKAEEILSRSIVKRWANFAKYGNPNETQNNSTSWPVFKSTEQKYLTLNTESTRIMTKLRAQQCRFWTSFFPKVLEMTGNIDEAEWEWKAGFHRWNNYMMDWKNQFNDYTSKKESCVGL

[3] = molecular target: T1, Cholinesterase; test: Potency index, ratio of donepezil IC50 to test compound IC50 for recombinant human BuChE
[4] = species on record: Homo sapiens; test: Selectivity ratio of IC50 for recombinant human AChE to IC50 for recombinant human BuChE
[5] = molecular target: T1, Cholinesterase; test: Mixed-type inhibition of recombinant human BuChE using varying levels of butyrylthiocholine iodide as substrate by Lineweaver-burk plot analysis
[6] = tested on: SH-SY5Y; test: Cytotoxicity against human SH-SY5Y cells assessed as reduction in cell viability at BuChE IC50 after 24 hrs by XTT assay; format: cell-based
In short: (§1)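 SH-SY5Y human neuroblastoma cells were treated with seven concentrations of each compound. Viability was read by XTT colorimetric assay after a 24 h or 120 h recovery period.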

[7] = tested on: SH-SY5Y; test: Cytotoxicity against human SH-SY5Y cells assessed as reduction in cell viability at 40 uM after 24 hrs by XTT assay; format: cell-based
[8] = tested on: SH-SY5Y; test: Cytotoxicity against human SH-SY5Y cells assessed as reduction in cell viability at BuChE IC50 after 120 hrs by XTT assay; format: cell-based; in short: as §1
[9] = tested on: SH-SY5Y; test: Cytotoxicity against human SH-SY5Y cells assessed as reduction in cell viability at 39.6 nM after 24 hrs by XTT assay; format: cell-based; details: 0.0396 µM
[10] = tested on: SH-SY5Y; test: Cytotoxicity against human SH-SY5Y cells assessed as reduction in cell viability at 80 uM after 24 hrs by XTT assay; format: cell-based
[11] = tested on: SH-SY5Y; test: Cytotoxicity against human SH-SY5Y cells assessed as reduction in cell viability at 2.5 uM after 24 hrs by XTT assay; format: cell-based

Row | SMILES | IC50 [1] [µM] | IC50 [2] [nM] | Activity [6] | other results
1 | O=C1c2ccccc2C(=O)N1Cc1cn(CC2CCN(Cc3ccccc3)CC2)nn1 | 4.9 | > 10000 |  | 
2 | O=C(Cc1c[nH]c2ccccc12)NCc1cn(CC2CCN(Cc3ccccc3)CC2)nn1 | > 10 | 5300 |  | 
3 | CC(=O)N[C@@H](Cn1cc(-c2ccccc2)nn1)C(=O)NCC1CCN(Cc2ccccc2)CC1 | > 10 | 0.17 | Non-Toxic | Ratio IC50 [3]: 53000; Ratio IC50 [4]: > 58000; inhibition [5]: Active
4 | N[C@@H](CCCCn1cc(-c2ccccc2)nn1)C(=O)NCC1CCN(Cc2ccccc2)CC1 | > 10 | 970 | Non-Toxic | Activity [7]: Toxic; Activity [8]: Non-Toxic
5 | COc1cc2ncnc(NCc3cn(CC4CCN(Cc5ccccc5)CC4)nn3)c2cc1OC | 3.94 | > 10000 |  | 
6 | CCOc1ccc2[nH]c(SCc3cn(CC4CCN(Cc5ccccc5)CC4)nn3)nc2c1 | 6.9 | 1910 |  | 
7 | N[C@@H](Cn1cc(-c2ccccc2)nn1)C(=O)NCC1CCN(Cc2ccccc2)CC1 | > 10 | 9.9 | Non-Toxic | inhibition [5]: Active; Activity [9]: Toxic; Activity [8]: Non-Toxic
8 | c1ccc(CN2CCC(Cn3cc(CSc4nc5ccccc5[nH]4)nn3)CC2)cc1 | 7.33 | 65 |  | 
9 | CC(=O)N[C@@H](CCCCn1cc(-c2ccccc2)nn1)C(=O)NCC1CCN(Cc2ccccc2)CC1 | > 10 | 1020 | Non-Toxic | Ratio IC50 [3]: 9; Activity [10]: Toxic; Activity [8]: Non-Toxic; Activity [11]: Toxic
10 | c1ccc(CN2CCC(Cn3cc(CNc4ncnc5ccccc45)nn3)CC2)cc1 | 4.22 | 2950 |  | 
11 | COc1cc2c(cc1OC)C(=O)C(Cc1cn(CC3CCN(Cc4ccccc4)CC3)nn1)C2 (stereo not drawn) | 4.92 | > 10000 |  | 
